In ChEMBL document CHEMBL1126902, “Synthesis, chemical reactivity, and antitumor evaluation of congeners of carmethizole hydrochloride, an experimental "acylated vinylogous carbinolamine" tumor inhibitor” (J Med Chem, 1993):

Assays:
[1] = Percent increase in life span of dying mice tested in vivo at 82 mg/kg against ip implanted LOX amelanotic melanoma in mice (60-day survivors); type: functional; details: Mus musculus, 1440 h, route intraperitoneal
Summary of the method: (§1)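 Nude CD2F1 female mice were implanted ip with ascitic fluid containing ca. 1.7×10^6 LOX amelanotic melanoma cells. Drug was given ip on days 1, 5 and 9, starting 24 h after implantation, and dosed by exact body weight. Solutions or suspensions were made fresh daily in saline plus Tween 80. %ILS was calculated from the median day of death of dying mice versus controls, excluding 60-day survivors.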

[2] = Change in tumor cell population in ip implanted LOX amelanotic melanoma in mice after administration of compound at 164 mg/kg; type: functional, Mus musculus; details: route intraperitoneal
Summary of the method: (§2)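 Female CD2F1 mice were implanted ip with ascitic fluid holding ca. 1.7×10^6 LOX cells. Dosing was ip on days 1, 5 and 9, starting 24 h after implantation, by exact body weight, as a solution or suspension in saline plus Tween 80, freshly prepared daily. KE is the net log change in viable tumor cells from start to end of treatment. Bracketed KE assumes Poisson survival, with 60-day survivors tumor-free.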

[3] = Change in tumor cell population in ip implanted LOX amelanotic melanoma in mice after administration of compound at 82 mg/kg; type: functional, Mus musculus; details: route intraperitoneal; summary of the method: as §2
[4] = Percent increase in life span of dying mice tested in vivo at 328 mg/kg against ip implanted LOX amelanotic melanoma in mice (60-day survivors); type: functional; details: Mus musculus, 1440 h, route intraperitoneal
Summary of the method: (§3)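 Female CD2F1 mice implanted ip with ascitic fluid carrying ca. 1.7×10^6 LOX amelanotic melanoma cells. Drug given ip on days 1, 5 and 9, starting 24 h after implant, dosed by exact body weight; solutions or suspensions made fresh daily. %ILS is from the median day of death of dying mice versus controls, excluding 60-day survivors.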

[5] = Percent increase in life span of dying mice tested in vivo at 41 mg/kg against ip implanted LOX amelanotic melanoma in mice (60-day survivors); type: functional; details: Mus musculus, 1440 h, route intraperitoneal; summary of the method: as §3
[6] = Percent increase in life span of dying mice tested in vivo at 164 mg/kg against ip implanted LOX amelanotic melanoma in mice (60-day survivors); type: functional; details: Mus musculus, 1440 h, route intraperitoneal; summary of the method: as §3
[7] = system: Mus musculus; assay: Change in tumor cell population in ip implanted LOX amelanotic melanoma in mice after administration of compound at 328 mg/kg; toxic; type: functional, organism-based; design: dose 328 mg/kg; summary of the method: as §2
[8] = Change in tumor cell population in ip implanted LOX amelanotic melanoma in mice after administration of compound at 41 mg/kg; type: functional, Mus musculus; details: route intraperitoneal; summary of the method: as §2
[9] = system: P388; assay: Change in tumor cell population in ip implanted P388 Leukemia in mice after administration of compound at 20.5 mg/kg; type: functional, Mus musculus; details: route intraperitoneal
Summary of the method: (§4)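 Female Portage-CD2F1 mice were inoculated ip with ascitic fluid holding ca. 5.2×10^6 P388 cells. Dosing was ip on days 1-5, starting 24 h after inoculation, by average body weight, as a solution or suspension in saline plus Tween 80. KE is the net log change in viable tumor cell population from start to end of the treatment period.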

[10] = system: P388; assay: Change in tumor cell population in ip implanted P388 Leukemia in mice after administration of compound at 41 mg/kg; type: functional, Mus musculus; details: route intraperitoneal; summary of the method: as §4
[11] = system: P388; assay: Change in tumor cell population in ip implanted P388 Leukemia in mice after administration of compound at 82 mg/kg; type: functional, Mus musculus; details: route intraperitoneal
Summary of the method: (§5)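 P388 leukemia: ascitic fluid with ca. 5.2×10^6 cells inoculated ip into Portage-CD₂F₁ female mice. Drug given ip on days 1-5, starting 24 h after inoculation, dosed by average body weight. Vehicle was saline plus Tween 80, as a solution or suspension. KE = net log change in viable tumor cells from start to end of treatment.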

[12] = system: P388; assay: Percent increase in life span of dying mice tested in vivo at 41 mg/kg against ip implanted P388 Leukemia in mice; type: functional; details: Mus musculus, route intraperitoneal
Summary of the method: (§6)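 Portage-CD2F1 female mice inoculated ip with ascitic fluid carrying ca. 5.2×10^6 P388 leukemia cells. Drug given ip daily on days 1-5, starting 24 h after inoculation, dosed by average body weight. %ILS is from the median day of death of dying mice versus controls.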

[13] = system: P388; assay: Percent increase in life span of dying mice tested in vivo at 82 mg/kg against ip implanted P388 Leukemia in mice; type: functional; details: Mus musculus, route intraperitoneal
Summary of the method: (§7)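 Portage-CD2F1 female mice were inoculated ip with ascitic fluid containing ca. 5.2×10^6 P388 leukemia cells. Drug was given ip daily on days 1-5, starting 24 h after inoculation, and dosed by average body weight. %ILS was calculated from the median day of death of dying mice versus controls.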

[14] = system: P388; assay: Change in tumor cell population in ip implanted P388 Leukemia in mice after administration of compound at 164 mg/kg; type: functional, Mus musculus; details: route intraperitoneal; summary of the method: as §4
[15] = system: P388; assay: Percent increase in life span of dying mice tested in vivo at 164 mg/kg against ip implanted P388 Leukemia in mice; type: functional; details: Mus musculus, route intraperitoneal; summary of the method: as §6
[16] = system: P388; assay: Percent increase in life span of dying mice tested in vivo at 20.5 mg/kg against ip implanted P388 Leukemia in mice; type: functional; details: Mus musculus, route intraperitoneal; summary of the method: as §6
[17] = Percent increase in life span of dying mice tested in vivo at 45.5 mg/kg against ip implanted LOX amelanotic melanoma in mice (60-day survivors); type: functional; details: Mus musculus, 1440 h, route intraperitoneal; summary of the method: as §3
[18] = Percent increase in life span of dying mice tested in vivo at 91 mg/kg against ip implanted LOX amelanotic melanoma in mice (60-day survivors); type: functional; details: Mus musculus, 1440 h, route intraperitoneal; summary of the method: as §1
[19] = Change in tumor cell population in ip implanted LOX amelanotic melanoma in mice after administration of compound at 91 mg/kg; type: functional, Mus musculus; details: route intraperitoneal; summary of the method: as §2
[20] = Change in tumor cell population in ip implanted LOX amelanotic melanoma in mice after administration of compound at 182 mg/kg; type: functional, Mus musculus; details: route intraperitoneal; summary of the method: as §2
[21] = Change in tumor cell population in ip implanted LOX amelanotic melanoma in mice after administration of compound at 22.75 mg/kg; type: functional, Mus musculus; details: route intraperitoneal; summary of the method: as §2
[22] = Change in tumor cell population in ip implanted LOX amelanotic melanoma in mice after administration of compound at 45.5 mg/kg; type: functional, Mus musculus; details: route intraperitoneal; summary of the method: as §2
[23] = Percent increase in life span of dying mice tested in vivo at 22.75 mg/kg against ip implanted LOX amelanotic melanoma in mice (60-day survivors); type: functional; details: Mus musculus, 1440 h, route intraperitoneal; summary of the method: as §3
[24] = Percent increase in life span of dying mice tested in vivo at 182 mg/kg against ip implanted LOX amelanotic melanoma in mice (60-day survivors); type: functional; details: Mus musculus, 1440 h, route intraperitoneal; summary of the method: as §3
[25] = system: P388; assay: Change in tumor cell population in ip implanted P388 Leukemia in mice after administration of compound at 22.8 mg/kg; type: functional, Mus musculus; details: route intraperitoneal; summary of the method: as §4
[26] = system: P388; assay: Change in tumor cell population in ip implanted P388 Leukemia in mice after administration of compound at 45.5 mg/kg; type: functional, Mus musculus; details: route intraperitoneal; summary of the method: as §5
[27] = system: P388; assay: Change in tumor cell population in ip implanted P388 Leukemia in mice after administration of compound at 91 mg/kg; type: functional, Mus musculus; details: route intraperitoneal; summary of the method: as §5
[28] = system: P388; assay: Percent increase in life span of dying mice tested in vivo at 22.8 mg/kg against ip implanted P388 Leukemia in mice; type: functional; details: Mus musculus, route intraperitoneal; summary of the method: as §6
[29] = system: P388; assay: Percent increase in life span of dying mice tested in vivo at 45.5 mg/kg against ip implanted P388 Leukemia in mice; type: functional; details: Mus musculus, route intraperitoneal; summary of the method: as §6
[30] = system: P388; assay: Percent increase in life span of dying mice tested in vivo at 91 mg/kg against ip implanted P388 Leukemia in mice; type: functional; details: Mus musculus, route intraperitoneal; summary of the method: as §7
[31] = system: P388; assay: Change in tumor cell population in ip implanted P388 Leukemia in mice after administration of compound at 11.4 mg/kg; type: functional, Mus musculus; details: route intraperitoneal; summary of the method: as §4
[32] = system: P388; assay: Percent increase in life span of dying mice tested in vivo at 11.4 mg/kg against ip implanted P388 Leukemia in mice; type: functional; details: Mus musculus, route intraperitoneal; summary of the method: as §6

For `CNC(=O)OCc1nc(SSc2nc(COC(=O)NC)c(COC(=O)NC)n2C)n(C)c1COC(=O)NC`, the ILS at 82 mg/kg [1] was -5%, the KE [2] was 1.8 and the KE [3] was 1.8. The ILS at 328 mg/kg [4] was -69%, the ILS at 41 mg/kg [5] was 3% and the ILS at 164 mg/kg [6] was -5%. The KE [7] was “Toxic”, the KE [8] was 1.5 and the KE [9] was 1.3. For the same compound, the KE [10] was 1.3, the KE [11] was 1.3 and the ILS at 41 mg/kg [12] was 20%. The ILS at 82 mg/kg [13] was 17%, the KE [14] was 0.9 and the ILS at 164 mg/kg [15] was 26%. The ILS at 20.5 mg/kg [16] was 17%.
Work on `CNC(=O)OCc1nc([S+](C)[O-])n(C)c1COC(=O)NC` (configuration not stated) yielded an ILS at 45.5 mg/kg [17] of -8%, an ILS at 91 mg/kg [18] of -8% and a KE [19] of 2. For the same compound, the KE [20] was 1.8, the KE [21] was 2 and the KE [22] was 2. It also gave an ILS at 22.75 mg/kg [23] of -7%, an ILS at 182 mg/kg [24] of 2% and a KE [25] of 1.4. For the same compound, the KE [26] was 0.9, the KE [27] was 1.3 and the ILS at 22.8 mg/kg [28] was 10%. The ILS at 45.5 mg/kg [29] was 27%, the ILS at 91 mg/kg [30] was 17% and the KE [31] was 1.4. The ILS at 11.4 mg/kg [32] was 10%.
